# Screens from PubChem.
# Shown are actives, neighbours in structure and some others; about 1.9% of the full set was active somewhere.
# PP5 primary – blocks human protein phosphatase 5 activity; P53041; purified PP5c, OMFP substrate fluorescence; inhibition, % at 6.7 µM; hit rate 0.18% among 320,000; AID 1987;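 active means inhibition above the campaign's mean inhibition across all tested compounds plus 3 SD, cut at about 9.5% in these data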;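 further: 0% = DMSO only and 100% = 100 µM cantharidin control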
# FID counter – fluorescent intercalator displacement, NS3 helicase counter-screen | DNA fluorescent intercalator displacement, fluorescence | inhibition, % at 7.9 µM | hit rate 0.17% among 290,000; in the data active means inhibition above about 37%;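 further: 0% = vehicle and 100% = reference compound; higher means more ethidium bromide displaced from hairpin DNA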
# PP1 inh – counter-screen for PP5 inhibitors: inhibitors of human PP1-alpha; P62136; purified PP1alpha, OMFP fluorescence; inhibition, % at 6.7 µM; hit rate 0.9% among 320,000; AID 2235;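 active means inhibition above the mean inhibition of all tested compounds plus 3 SD, computed separately for each screening campaign, cut at about 15% in these data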
# Target sequence (P62136 whole entry, looked up): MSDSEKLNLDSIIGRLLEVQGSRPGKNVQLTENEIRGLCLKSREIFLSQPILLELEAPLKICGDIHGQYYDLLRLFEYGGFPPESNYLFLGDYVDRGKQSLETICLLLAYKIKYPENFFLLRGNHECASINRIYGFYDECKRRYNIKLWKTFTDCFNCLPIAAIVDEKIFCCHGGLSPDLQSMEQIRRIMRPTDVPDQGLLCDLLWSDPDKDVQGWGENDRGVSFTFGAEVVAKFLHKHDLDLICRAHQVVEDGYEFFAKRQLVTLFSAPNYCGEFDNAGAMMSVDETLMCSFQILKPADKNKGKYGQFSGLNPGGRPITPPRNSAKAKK
# HCV NS3 hel inh – inhibitors of Hepatitis C virus NS3 helicase; NS3 helicase DNA unwinding, Cy5 molecular beacon fluorescence; inhibition, % at 10.9 µM; hit rate 0.56% among 290,000;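 active means inhibition above the mean of all tested compounds plus 3 SD, set per campaign, cut at about 35% in these data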;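 further: 0% = DMSO wells and 100% = thioflavine S control wells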
#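 Test system: hepatitis C virus NS3 helicase domain fragment enzyme. Also added: annealed dual-labelled DNA beacon duplex, ATP-started. Timing: 60 min unwinding reaction at 25 °C after ATP addition. Technique: Cy5 fluorescence. Measure: % inhibition of unwinding.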
# HIF activator – HIF pathway transcriptional activation; AID 1910; U2OS HRE-luciferase reporter, luminescence; normalized: DMSO 0%, desferrioxamine 100%; hit rate 0.32% among 300,000; activation, % at 7.5 µM (by protocol);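 active means mean activation of at least 10% of the iron chelator positive control signal, with at least half of replicates also reaching 10%; inconclusive means mean and replicate majority disagree about reaching 10%; inactive means mean and most replicates under 10%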
# PP1 confirm – human PP1 phosphatase inhibition, confirmation; shares compounds with PP1 inh; purified PP1alpha, OMFP substrate fluorescence; inhibition, % at 6.7 µM; hit rate 52% among 1,900; AID 2358;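 active means mean PP1 inhibition above a set limit taken from the earlier primary screen, cut at about 15% in these data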
# PP5 inh counter – counter-screen for PP1 inhibitors: human PP5 phosphatase inhibition | shares compounds with PP1 inh | purified PP5c, OMFP fluorescence | inhibition, % at 6.7 µM | hit rate 4% among 1,900 | AID 2360;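 active means mean PP5 inhibition over triplicate wells above about 9.5% taken from the earlier PP1 screen, limit read from the data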
# An asterisk follows results filed as active; ? = inconclusive; . = not tested or not shown.
SMILES,PP5 primary,FID counter,PP1 inh,HCV NS3 hel inh,HIF activator,PP1 confirm,PP5 inh counter
COc1ccc(C(=O)Nc2ccc(S(=O)(=O)Nc3nccc(C)n3)cc2)cc1,0,-9,-3,-3,0,.,.
COC(=O)c1ccc(C(=O)OC)c(NC(=O)c2cc3ccccc3o2)c1,.,-6,.,10,.,.,.
C=CCOC(=O)C1=C[C@H](c2csc3ccccc23)C[C@H](OCc2ccc(CO)cc2)O1,3,.,22*,.,0,4,-2
CC1CCN(Cc2c(C(=O)N/N=C/c3ccccc3O)nnn2-c2nonc2N)CC1,0,-13,22*,2,31*,17*,-5
COc1ccc(NC(=O)CN(C)C(=O)c2c(C)nn(-c3ccccc3)c2Cl)cc1,-2,.,20*,.,0,-3,0
COC(=O)c1ccc(N2NC(=O)/C(=C/c3cc(OC)c(OC)c(OC)c3)C2=O)cc1,2,11,4,-9,0,.,.
O=C(O)C1C2CCC(O2)C1C(=O)Nc1ccc(OC(F)F)cc1 (stereo not given),68*,3,68*,-3,0,12,26*
O=C(Nc1cccc(Cl)c1)c1cccnn1,-1,-5,0,4,-2,.,.
CC(=O)C1=C(O)C(=O)N(c2ccc(Br)cc2)C1c1ccc(Br)cc1 (stereo not given),4,-39,24*,2,2,23*,-3
O=C1c2cccnc2C(=O)N1Cc1ccc(S(=O)(=O)N2CCOc3ccc(Cl)cc32)cc1,2,-41,9,-9,2,.,.
N#Cc1ccccc1S(=O)(=O)N1CCN(C(=O)C2CCCC2)CC1,2,-4,-1,0,0,.,.
COc1cccc(/C=N/n2nnc3c(cnn3-c3ccccc3)c2=O)c1,2,0,-2,10,.,.,.
CC(C)c1ccc(NC(=O)Nc2cc3sccc3n2C)cc1,4,1,18*,23,-1,2,-6
CCOc1cc(C2C3=C(CC(C)(C)CC3=O)OC3=C2C(=O)CC(C)(C)C3)cc([N+](=O)[O-])c1O,1,-11,-1,18,-1,.,.
Cc1ccc2[nH]c(=O)c(-c3nc4cc(C)ccn4c3NCc3ccco3)cc2c1,1,-10,18*,-14,1,21*,3
CCCN(CC(=O)Nc1ccc(F)c(F)c1F)C(=O)c1ccc(N2CCCC2=O)cc1,2,.,-1,.,.,.,.
O=C(O)c1cc(-c2ccccc2Cl)n(-c2ccccc2)n1,-1,-18,3,-3,-1,.,.
C#CCOCCOCCOCCNc1nc(N2CCN(C(=O)CCCCCCCCCCNC(=O)[C@H]([C@@H](C)CC)n3cc(CCCCCN)nn3)CC2)nc(N2CCN(C(=O)CCCCCCCCCCNC(=O)[C@H](CO)n3cc(CCCCCN)nn3)CC2)n1,5,.,53*,.,.,26*,-2
CCOC(=O)c1cc(-c2ccccc2)sc1NC(=O)COC(=O)c1cccc(S(N)(=O)=O)c1,0,5,19*,1,0,31*,-4
Cc1ccc(S(=O)(=O)n2cnc3ccccc32)cc1[N+](=O)[O-],-4,0,-6,14,-21,.,.
CC1=NN(c2nc3ccccc3[nH]2)C(=O)/C1=C/N(C)C,2,-13,23*,-7,.,-3,-1
CC(=O)c1ccc(OCc2cc(C(=O)NC3CCCCC3)no2)cc1,2,-26,-3,-6,3,.,.
Oc1cccc(C=NCc2ccccc2)c1O,3,-3,8,18,0,.,.
Cc1cccc(C(=O)O/N=C(\N)CS(=O)(=O)c2ccccc2)c1,1,-14,1,3,1,.,.
C=C(C)C(=O)Nc1cccc(C2=NOC3(C2)C[C@H](C(N)=O)N(C(=O)CC#N)C3)c1 (stereo not given in full),-2,.,37*,.,0,9,0
COC(=O)C/C=N/N=C1/NC(=O)/C(=C/C(=O)O)S1,1,-3,-2,24,0,.,.
CC(C)N(CCc1ccncc1)C(=S)Nc1cccc(Cl)c1,1,2,-3,13,0,.,.
C#CCOCCOCCOCCNc1nc(N2CCN(C(=O)CCCCCCCCCCNC(=O)[C@H](CO)n3cc(CCCSC)nn3)CC2)nc(N2CCN(C(=O)CCCCCCCCCCNC(=O)[C@H](CCCN=C(N)N)n3cc(C[C@@H](C)CC)nn3)CC2)n1,7,.,46*,.,.,30*,1
